In ChEMBL document CHEMBL4477241, “Structure-Activity Relationship Studies for Enhancer of Zeste Homologue 2 (EZH2) and Enhancer of Zeste Homologue 1 (EZH1) Inhibitors” (J Med Chem, 2016):

What was measured:
[1] = target: T1, Histone-lysine N-methyltransferase EZH1 (Homo sapiens, UniProt Q92800); assay: Inhibition of EZH1 histone methyltransferase activity of EZH1/EED/SUZ12/RBBP4/AEBP2 protein complex (unknown origin) using histone H3 peptide as substrate (21 to 44 residues) in presence of [3H]-S-adenosylmethionine after 2 hrs by scintillation proximity assay
T1 sequence (Q92800 whole entry): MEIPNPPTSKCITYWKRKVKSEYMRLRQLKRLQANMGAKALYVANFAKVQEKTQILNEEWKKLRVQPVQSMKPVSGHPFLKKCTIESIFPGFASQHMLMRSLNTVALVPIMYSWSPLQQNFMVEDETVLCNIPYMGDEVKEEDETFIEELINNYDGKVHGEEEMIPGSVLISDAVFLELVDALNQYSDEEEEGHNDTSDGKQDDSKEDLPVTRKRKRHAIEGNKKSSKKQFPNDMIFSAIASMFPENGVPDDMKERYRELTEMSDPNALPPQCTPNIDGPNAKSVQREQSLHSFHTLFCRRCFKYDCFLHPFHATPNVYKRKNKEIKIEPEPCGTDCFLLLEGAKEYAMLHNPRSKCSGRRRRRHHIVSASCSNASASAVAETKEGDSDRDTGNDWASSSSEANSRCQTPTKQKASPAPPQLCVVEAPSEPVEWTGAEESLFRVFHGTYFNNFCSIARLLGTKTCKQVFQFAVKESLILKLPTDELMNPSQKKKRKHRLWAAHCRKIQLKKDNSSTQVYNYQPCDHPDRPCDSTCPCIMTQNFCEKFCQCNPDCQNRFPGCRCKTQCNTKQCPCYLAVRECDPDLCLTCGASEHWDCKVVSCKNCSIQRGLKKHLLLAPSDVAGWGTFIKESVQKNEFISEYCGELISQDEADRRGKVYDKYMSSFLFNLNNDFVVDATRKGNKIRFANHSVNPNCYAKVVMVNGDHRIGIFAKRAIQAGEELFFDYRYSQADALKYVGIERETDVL
In short: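 10 nM EZH1 pentameric complex with 4 μM 3H-SAM and 1 μM biotinylated H3(21–44) in 20 mM Tris-HCl pH 8, 5 mM DTT, 0.01% Triton X-100. Reaction run 1 h at 23 °C, stopped with guanidine hydrochloride, then captured 2 h on a streptavidin flash plate. Counts normalized to no-compound (100%) and no-enzyme (0%) controls.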

[2] = target: Histone-lysine N-methyltransferase EZH2 (Homo sapiens, UniProt O75530+Q15022+Q15910); assay: Inhibition of EZH2 histone methyltransferase activity of EZH2/EED/SUZ12 protein complex (unknown origin) using histone H3 peptide as substrate (21 to 44 residues) in presence of [3H]-S-adenosylmethionine after 2 hrs by scintillation proximity assay
In short: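 20 nM EZH2 trimeric complex with 2 μM 3H-SAM and 1 μM biotinylated H3(21–44) in 20 mM Tris-HCl pH 8, 5 mM DTT, 0.01% Triton X-100. Incubated 1 h at 23 °C, quenched with guanidine hydrochloride, then 2 h streptavidin flash-plate capture. Activity scaled between no-compound and no-enzyme counts.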

Sequence of Histone-lysine N-methyltransferase EZH2 (Q15910 whole entry, the tested form may be a part, one chain of several): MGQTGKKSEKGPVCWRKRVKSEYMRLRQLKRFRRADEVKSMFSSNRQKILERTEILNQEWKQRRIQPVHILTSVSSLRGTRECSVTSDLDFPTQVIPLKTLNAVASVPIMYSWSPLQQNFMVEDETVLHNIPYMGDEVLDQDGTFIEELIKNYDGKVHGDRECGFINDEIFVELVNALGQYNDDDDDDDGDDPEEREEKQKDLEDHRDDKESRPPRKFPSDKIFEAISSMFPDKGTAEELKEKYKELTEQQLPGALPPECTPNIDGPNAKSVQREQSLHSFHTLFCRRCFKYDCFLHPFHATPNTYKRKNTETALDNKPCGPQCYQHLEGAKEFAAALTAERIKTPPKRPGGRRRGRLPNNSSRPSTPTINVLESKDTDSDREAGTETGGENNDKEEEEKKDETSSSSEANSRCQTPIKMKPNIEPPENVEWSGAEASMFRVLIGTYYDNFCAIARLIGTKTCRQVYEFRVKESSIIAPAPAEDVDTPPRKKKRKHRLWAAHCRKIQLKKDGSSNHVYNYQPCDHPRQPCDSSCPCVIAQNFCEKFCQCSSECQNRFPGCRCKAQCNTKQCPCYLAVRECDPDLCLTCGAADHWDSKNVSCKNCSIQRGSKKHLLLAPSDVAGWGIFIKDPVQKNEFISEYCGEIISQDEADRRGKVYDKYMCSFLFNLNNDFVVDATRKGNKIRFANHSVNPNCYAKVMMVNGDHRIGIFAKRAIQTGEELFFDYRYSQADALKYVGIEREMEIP

With `CCCc1cc(C)[nH]c(=O)c1CNC(=O)c1cc(-c2ccc(N3CCN(C(C)C)CC3)nc2)cc2c1cnn2C` the IC50 [1] was greater than 2500 nM and the IC50 [2] was 190 nM.
